Key:
HeLa cells [1] = assay: Flow cytometric analysis of cell cycle distribution; type: cell-based, human; details: 24 h treatment, evident at 500 nM
How it was run: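 HeLa cells (5 × 10^5) exposed to a range of test compound concentrations for 24 h, collected, and fixed in ice-cold 70% ethanol. Treated with lysis buffer containing RNase A and 0.1% Triton X-100, stained with PI, then analysed by flow cytometry. Phase distribution taken from DNA histograms. Mean ± SEM of two independent experiments.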

HeLa cells [2] = assay: Apoptosis assay; type: cell-based, human; details: 24 h incubation, further increased at 48 h
[3] = test system: L1210, FM3A, CEM and HeLa cell lines; assay: Antiproliferative activity over the panel of four cancer cell lines; type: cell-based
How it was run: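 Cells were seeded at 300,000–500,000 cells/mL with serial dilutions of test compound and incubated at 37 °C: 2 days for L1210 and FM3A, 3 days for CEM, and 4 days for HeLa. Cell number was counted with a Coulter counter. For each line, IC50 was the concentration that inhibited proliferation by 50%.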

HeLa cells [4] = assay: Mitochondrial membrane potential; type: cell-based, human; details: 100–250 nM, 6-48 h
How it was run: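 HeLa cells treated with test compound for 6, 12, 24 or 48 h, then stained with the lipophilic cationic probe JC-1. Mitochondrial potential read by flow cytometry. Data are mean ± SEM of three independent experiments.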

HeLa cells [5] = assay: ROS production; type: cell-based, human; details: 250 nM, starting after 12–24 h
HeLa cells [6] = assay: Western blot analysis of cell cycle checkpoint and apoptosis proteins; type: cell-based, human

In the case of `COC(=O)c1sc(-c2ccccc2)cc1Nc1cc(OC)c(OC)c(OC)c1` [Compound 4a, Methyl 5-phenyl-3-[(3,4,5-trimethoxyphenyl)amino]thiophene-2-carboxylate], the “Effect on cell cycle progression” value (HeLa cells [1]) is reported as “induced a G2/M arrest” and the “Induction of apoptosis (annexin-V/PI)” value (HeLa cells [2]) is reported as “induced a significant proportion of apoptotic cells”.
With `COC(=O)c1sc(-c2cccs2)cc1Nc1cc(OC)c(OC)c(OC)c1` [Compound 4c, Methyl 4-[(3,4,5-trimethoxyphenyl)amino]-[2,2′-bithiophene]-5-carboxylate] the IC50 ([3]; read-out: mean IC50 value (antiproliferative activity), mean over cell lines) was 0.14 µM, the “Effect on cell cycle progression” value (HeLa cells [1]) was “induced a G2/M arrest” and the “Induction of apoptosis (annexin-V/PI)” value (HeLa cells [2]) was “induced a significant proportion of apoptotic cells”. For the same compound, the “Mitochondrial depolarization (cells with low Δψmt)” value (HeLa cells [4]) was “time-dependent increase in the percentage of cells with low Δψmt”, the ROS production (HeLa cells [5]) was “induced significant production of ROS” and the PARP cleavage (HeLa cells [6]) was “concentration-and time-dependent cleavage of PARP”. The “cyclin B1 expression” value (HeLa cells [6]; 24 h, concentration-dependent, marked reduction at 48 h) was “increase in cyclin B1 expression”, the cdc25c expression (HeLa cells [6]; 24 h, even at 100 nM) was “marked reduction in the expression of phosphatase cdc25c” and the “phosphorylated Cdk1” value (HeLa cells [6]; 24 h and 48 h, 250 nM) was “decrease in the phosphorylated form of cyclin dependent kinase-1”. The “expression of anti-apoptotic proteins Bcl-2 and Mcl-1” value (HeLa cells [6]; starting after 24 h, even at 0.1 μM) was “decreased”.
`COC(=O)c1sc(-c2ccc(C)cc2)cc1Nc1cc(OC)c(OC)c(OC)c1` [Compound 4i, Methyl 5-(p-tolyl)-3-[(3,4,5-trimethoxyphenyl)amino]thiophene-2-carboxylate] was tested, and the “Effect on cell cycle progression” value (HeLa cells [1]) was “induced a G2/M arrest” and the “Induction of apoptosis (annexin-V/PI)” value (HeLa cells [2]) was “induced a significant proportion of apoptotic cells”.
For `COC(=O)c1sc(-c2cc(OC)c(OC)c(OC)c2)cc1Nc1cc(OC)c(OC)c(OC)c1` [Compound 4p, Methyl 5-(3,4,5-trimethoxyphenyl)-3-[(3,4,5-trimethoxyphenyl)amino]thiophene-2-carboxylate], the “antiproliferative activity (in words)” value ([3]; four cancer cell lines) was “not active”.
